Data published in ChEMBL document CHEMBL4699666, “Cyclic Peptidyl Inhibitors against CAL/CFTR Interaction for Treatment of Cystic Fibrosis” (J Med Chem, 2020).
Positions of bridges follow the written chain, without caps; N, C: chain ends. Non-standard residues stand in square brackets, D forms with d. Residues, ends and D or L forms follow the SMILES beside them. 2Nal = N[C@@H](Cc1ccc2ccccc2c1)C(=O)O; Bta = N[C@@H](Cc1csc2ccccc12)C(=O)O; Pen = CC(C)(S)[C@H](N)C(=O)O; Tle = CC(C)(C)[C@H](N)C(=O)O; Pip = O=C(O)[C@@H]1CCCCN1

Tests used:
HCT-116 = assay: Toxicity in human HCT-116 cells assessed as reduction in cell viability up to 50 uM incubated for 72 hrs by MTT assay; assay type: cell-based; details: hct-116, 72 h
Procedure, shortened: (§1)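 CFBE41o-, HCT116 or H358 cells were seeded at 5 × 10^3 per well and the next day exposed for 72 h at 37 °C to serial dilutions of peptide in DPBS at constant 0.5% DMSO. MTT was added for 4 h, formazan was solubilized with SDS-HCl overnight and absorbance read at 565 nm. Viability was expressed relative to 0.5% DMSO controls (100%); n = 3.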

[1] = Toxicity in human CFBE41o- cells assessed as reduction in cell viability up to 50 uM incubated for 72 hrs by MTT assay; assay type: cell-based; procedure, shortened: as §1
NCI-H358 = assay: Toxicity in human NCI-H358 cells assessed as reduction in cell viability up to 50 uM incubated for 72 hrs by MTT assay; assay type: cell-based; details: nci-h358, 72 h; procedure, shortened: as §1
Epithelial cell = assay: Inhibition of CAL and CFTR F508del mutant interaction in human CF-HBE cells isolated from patient with F508del mutation assessed as increase in short-circuit current incubated for 24 hrs in presence of 5 uM VX-661 by relative to VX-661 alone; assay type: cell-based
Procedure, shortened: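 Primary bronchial epithelia from F508del/F508del donors (three donors) were grown at air/liquid interface and given corrector (5 μM VX-661) or none. After 24 h, peptide or DMSO was applied apically in Hank's solution for 1 h, then removed, and cells were kept a further 24 h. Ussing chambers used Ringer's with a low-chloride apical side. Isc changes were read after forskolin (10 μM) activation and Inh-172 inhibition; n = 5 filters.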

[2] = Drug metabolism in human HCT-116 cells assessed as formation of (2S)-2-[[(2S)-2-[[(2S,3R)-2-[[(2R)-2-[[(2S)-1-[(2S)-2-[[(2S)-2-[[(2S)-2-[[(2S)-2-[[(2R)-2-[[(2R)-2-acetamido-3-sulfanyl-propanoyl]amino]-5-guanidino-pentanoyl]amino]-5-guanidino-pentanoyl]amino]-5-guanidino-pentanoyl]amino]-3-(2-naphthyl)propanoyl]amino]-3-(benzothiophen-3-yl)propanoyl]piperidine-2-carbonyl]amino]-3-methyl-3-sulfanyl-butanoyl]amino]-3-hydroxy-butanoyl]amino]-5-guanidino-pentanoyl]amino]-3,3-dimethyl-butanoic acid at 5 uM incubated for 4 to 24 hrs by MALDI-TOF-TOF mass spectrometry; assay type: ADME, cell-based; details: hct-116, 5 µM, time 4-24 hrs
Procedure, shortened: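 HCT116 spheroids (7,000 cells seeded on agarose, grown 12 days) were exposed to 5 μM cyclic peptide for 4 or 24 h. They were washed, gelatin-embedded and cut into 16 μm sections. Positive-ion MALDI-TOF-TOF imaging (m/z 360–1400) gave heatmaps, scaled to the most intense signal, for intact peptide and about 20 possible proteolytic fragments.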

Drug metabolism [2]: Metabolite_Detected
SMILES: CC(=O)N[C@H]1CSSC(C)(C)[C@@H](C(=O)N[C@H](C(=O)N[C@@H](CCCNC(=N)N)C(=O)N[C@H](C(=O)O)C(C)(C)C)[C@@H](C)O)NC(=O)[C@@H]2CCCCN2C(=O)[C@H](Cc2csc3ccccc23)NC(=O)[C@H](Cc2ccc3ccccc3c2)NC(=O)[C@H](CCCNC(=N)N)NC(=O)[C@H](CCCNC(=N)N)NC(=O)[C@@H](CCCNC(=N)N)NC1=O (Ac-C[dR]RR[2Nal][Bta][Pip][Pen]TR[Tle]-OH; disulfide 1-8)
Activity (HCT-116): Non-Toxic
Activity [1]: Non-Toxic
Activity (NCI-H358): Non-Toxic
conc. at maximal effect (Epithelial cell): 100 nM
inhibition (Epithelial cell): Dose-dependent effect
